Measured values: ChEMBL document CHEMBL3813648, “Synthesis and evaluation of antioxidant phenolic diaryl hydrazones as potent antiangiogenic agents in atherosclerosis” (Bioorg Med Chem, 2016)
Activity calls are given as the source filed them. The calls are words filed in the database; no cut-off is given here.

Assays:
[1] = Cytotoxicity against HMEC1 assessed as cell viability at 10 uM after 24 hrs by MTT assay in absence of oxidized LDL; set-up: species or system HMEC-1; details: human, HMEC1 cells; read-out: Activity
[2] = Cytotoxicity against HMEC1 assessed as cell viability at 1 uM after 24 hrs by MTT assay in absence of oxidized LDL; set-up: species or system HMEC-1; details: human, HMEC1 cells; read-out: Activity
HMEC-1 [3] = assay: Antiangiogenic activity in HMEC1 assessed as inhibition of oxidized LDL induced tube formation at 10 uM after 18 hrs by calcein staining based fluorescence microscopy; assay type: functional; details: Homo sapiens
In short: (§1)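 HMEC-1 (passage 30-36, serum-starved 24 h) seeded at 30,000 cells/well on Matrigel. Grown 18 h at 37 °C in MCDB-131 with UV-C mildly oxidized LDL (20 µg/mL) ± agent (10 µM). Controls were 0.1% FBS (negative) and 2.5% FBS (positive). Calcein stain (1 µM, 30 min), then fluorescence microscopy. Linked cells counted as % of total cells; mean ± SEM, 4 experiments.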

HMEC-1 [4] = assay: Inhibition of oxidized LDL induced intracellular ROS formation in HMEC1 at 10 uM preincubated for 30 to 40 mins followed by H2DCFDA-AM addition by fluorescence analysis; assay type: functional, cell-based; details: Homo sapiens
In short: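 HMEC-1 given oxLDL (20 µg/mL) ± agent (10 µM) for 40 min. H2DCFDA-AM (5 µM final) added 30 min before the end, then cells washed three times with PBS. Homogenate fluorescence read at ex 495/em 520 nm as a ratio to unstimulated control. Mean ± SEM, 4 experiments.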

[5] = Antioxidant activity assessed as inhibition of DPPH free radical scavenging activity after 60 mins by UV-Visible spectrophotometry; assay type: physicochemical
In short: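 Reduction of ethanolic DPPH radical read by absorbance at 517 nm at 0 and after 60 min at room temperature. I% = 100×(A0−A60)/A0. IC50 is the concentration giving 50% radical inhibition. Run in triplicate, mean ± SEM; Trolox reference.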

[6] = Cytoprotective activity in HMEC1 assessed as inhibition of oxidized LDL induced toxicity measured as residual viability at 10 uM after 24 hrs by MTT assay (reference value: 20 +/- 5 %); assay type: functional, Homo sapiens, HMEC-1
[7] = Cytoprotective activity in HMEC1 assessed as inhibition of oxidized LDL induced toxicity measured as residual viability at 1 uM after 24 hrs by MTT assay (reference value: 20 +/- 5 %); assay type: functional, Homo sapiens, HMEC-1
[8] = Antioxidant activity assessed as inhibition of DPPH free radical scavenging activity by EPR spectrophotometry; assay type: physicochemical
In short: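 DPPH radical scavenging measured by EPR spectroscopy instead of absorbance at 517 nm, used where staining prevented the absorbance reading; value given as IC50 for 50% DPPH radical inhibition.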

[9] = Antioxidant activity in HMEC1 assessed as inhibition of cell induced LDL oxidation by measuring TBARS level at 10 uM relative to control; assay type: functional, Homo sapiens, HMEC-1; set-up: scale not given: the % may be the effect or the level left
In short: (§2)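 HMEC-1 (passage 30-36) in serum-free RPMI 1640 with native human LDL (100 µg apoB/mL). Agent added with the LDL in DMSO (0.1% final), 14 h at 37 °C. TBARS measured in the medium and expressed as % of LDL-plus-vehicle control; Trolox reference. Mean ± SEM of 4 experiments.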

[10] = Antiangiogenic activity in HMEC1 assessed as inhibition of oxidized LDL induced tube formation measured as residual tube at 10 uM after 18 hrs by calcein staining based fluorescence microscopy; assay type: functional, Homo sapiens, HMEC-1; in short: as §1
[11] = Antioxidant activity in HMEC1 assessed as inhibition of cell induced LDL oxidation by measuring TBARS level at 1 uM relative to control; assay type: functional, Homo sapiens, HMEC-1; set-up: scale not given: the % may be the effect or the level left; in short: as §2

SMILES | viability at 24 h, 10 µM [1] [%] | viability at 24 h, 1 µM [2] [%] | antiangiogenic activity (active/not active) (HMEC-1 [3]) | ROS inhibition (active/not active) (HMEC-1 [4]) | IC50 [5] [µM] | Activity [6] [%] | Activity [7] [%] | IC50 [8] [µM] | Activity [9] [%] | Activity [10] [%] | Activity [11] [%]
COc1cc(/C=N/Nc2nncc3ccccc23)cc(-c2cc(/C=N/Nc3nncc4ccccc34)cc(OC)c2O)c1O | 98 | 109 | Active | Active | 9.7 | – | – | – | – | – | –
Cc1c(C)c2c(c(C)c1O)CCC(C)(C(=O)O)O2 (configuration not stated) [TROLOX] | 95 | 98 | Active | Active | 20.1 | 68 | 45 | 17.7 | 10 | 20 | 57
COc1cc(/C=N/Nc2nc3ccccc3s2)cc(Oc2cc(/C=N/Nc3nc4ccccc4s3)cc(OC)c2O)c1O | 80 | 93 | Active | Active | 8.6 | 69 | 51 | – | 12 | – | 93
COc1cc(/C=N/N=c2\[nH]ncc3ccccc23)cc(-c2cc(/C=N/N=c3/[nH]ncc4ccccc34)cc(OC)c2O)c1O.Cl.Cl | – | – | – | – | – | 99 | 52 | – | 8 | – | 56
COc1cc(/C=N/NC(=O)c2ccncc2)cc(-c2cc(/C=N/NC(=O)c3ccncc3)cc(OC)c2O)c1O | 88 | 100 | – | – | 38.8 | 19 | 18 | – | 92 | – | 112
COc1cc(/C=N/NC(=O)c2cc(C)n[nH]2)cc(-c2cc(/C=N/NC(=O)c3cc(C)n[nH]3)cc(OC)c2O)c1O | 105 | 107 | – | – | 29.1 | 40 | 14 | – | 71 | – | 99
COc1cc(C=O)cc(-c2cc(C=O)cc(OC)c2O)c1O | 99 | 100 | – | – | 382 | 21 | 19 | – | 88 | – | 103
COc1cc(/C=N/Nc2nc3ccccc3s2)cc(-c2cc(/C=N/Nc3nc4ccccc4s3)cc(OC)c2O)c1O | 78 | 90 | Active | Active | 27.7 | 91 | 58 | – | 7 | – | 19
COc1cc(C=O)cc(Oc2cc(C=O)cc(OC)c2O)c1O | 85 | 89 | – | – | 289 | 35 | 32 | – | 87 | – | 95
COc1cc(/C=N/N=c2/[nH]ncc3ccccc23)cc(Oc2cc(/C=N/N=c3/[nH]ncc4ccccc34)cc(OC)c2O)c1O.Cl.Cl | 90 | 95 | – | Active | 11.5 | 72 | 56 | – | 10 | <5 | 37
COc1cc(/C=N/NC(=O)OCc2ccccc2)cc(Oc2cc(/C=N/NC(=O)OCc3ccccc3)cc(OC)c2O)c1O | 94 | 102 | inactive | inactive | 23.6 | 69 | 51 | – | 6 | – | 28
COc1cc(/C=N/NC(=O)c2cc(C)n[nH]2)cc(Oc2cc(/C=N/NC(=O)c3cc(C)n[nH]3)cc(OC)c2O)c1O | 100 | 95 | – | – | 19.8 | 65 | 41 | – | 91 | – | 97
COc1cc(/C=N/NC(=O)OCc2ccccc2)cc(-c2cc(/C=N/NC(=O)OCc3ccccc3)cc(OC)c2O)c1O | 85 | 91 | Active | Active | 59.7 | 90 | 52 | – | 5 | – | 18
COc1cc(/C=N/NC(=O)c2ccncc2)cc(Oc2cc(/C=N/NC(=O)c3ccncc3)cc(OC)c2O)c1O | 92 | 95 | – | – | 21.5 | 66 | 42 | – | 88 | – | 100
